Published values pooled from the literature.
Each line is one published result; the experiments were not run side by side.
Target: Death-associated protein kinase 3 (DAPK3, Homo sapiens, UniProt O43293)

For `Cn1cc(-c2cccc(N3CCc4c(sc5c4CC(C)(C)C5)C3=O)c2CO)cc(Nc2ccncn2)c1=O`, the inhibition was -6% (enzyme activity; inhibitor; 1 µM).
`O=c1[nH]c2ccccc2n1C1CCN(Cc2ccc(-c3[nH]c4cc5ncnc5cc4nc3-c3ccccc3)cc2)CC1` gave a remaining signal of 106% (cell-free assay; 0.5 µM).
`Cc1nn(C)cc1-c1nc2c(N3CCN(Cc4ccc(Cl)cc4)CC3)c(Cl)cnc2[nH]1` gave a remaining binding of 84% (binding; competition with immobilised ligand; 1 µM).
The remaining binding of `Cn1cncc1[C@](O)(COc1ccc(C#N)cc1-c1ccc(OC(F)(F)F)cc1)c1ccc(C#N)cc1` is reported as 88% (cell-free assay; competition with immobilised ligand; 1 µM).
For `CC(C)(C)c1cc(C=C(C#N)C#N)cc(Br)c1O`, the remaining activity was 96.4% (enzyme activity; inhibitor; 0.5 µM).
`Cn1cc(-c2cc(F)cc(N3CCn4c(cc5c4CCCC5)C3=O)c2CO)cc(Nc2ccc(N3CCN(C4COC4)CC3)cn2)c1=O` gave an inhibition of 3% (enzyme activity; inhibitor; 0.1 µM).
`COc1ncccc1-c1cnn2ccc(N3CCN(C(=O)OC(C)C)CC3)nc12` gave a remaining binding of 98% (binding; competition with immobilised ligand; 1 µM).
`Nc1ncc(-c2nc(N3CCOCC3)nc(N3CCOCC3)n2)c(C(F)F)n1` gave a remaining binding of 80% (binding; competition with immobilised ligand; 10 µM).
